Reference: ChEMBL document CHEMBL4257441, “Protection effect of intracellular melanin from Lachnum YM156 and Haikunshenxi capsule combination on adenine-induced chronic renal failure in mice” (Medchemcomm, 2017)
Activity calls are given as the source filed them. The calls are words filed in the database; no cut-off is given here.

Legend:
Mus musculus [1] = assay: Protective effect against adenine-induced chronic renal failure in Kunming mouse assessed as reduction in renal tubular atrophy at 200 mg/kg, ig qd administered for 4 successive weeks by haematoxylin and eosin dye-based optical microscopic method; type: functional, organism-based
Summary of the method: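 Kidneys were taken from male Kunming mice given an adenine diet plus oral melanin (100 or 200 mg kg–1), with or without Haikunshenxi capsule, ten per group. Histological sections were examined at 400× for glomeruli, tubules, adenine crystals, tubular atrophy and interstitial fibrosis.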

Mus musculus [2] = assay: Protective effect against adenine-induced chronic renal failure in Kunming mouse assessed as nephridial GSH-PX levels at 100 mg/kg, ig qd administered for 4 successive weeks by colorimetric method (reference value: 688.45 +/- 12.67 U/L); type: functional
Mus musculus [3] = assay: Protective effect against adenine-induced chronic renal failure in ig dosed Kunming mouse assessed as increase in albumin levels in serum administered as qd for 4 successive weeks with haikunshenxi capsule by bromocresol green colorimetric method; type: functional, organism-based
Summary of the method: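 Adenine-fed CRF model in male Kunming mice (20 ± 5 g) housed at 18–20 °C on a 12 h light/dark cycle. Oral dosing at 100 or 200 mg kg–1, with or without Haikunshenxi capsule; ten mice per group. Serum creatinine, BUN, total protein and albumin measured, each group compared with the model group.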

Mus musculus [4] = assay: Protective effect against adenine-induced chronic renal failure in Kunming mouse assessed as nephridial CAT levels at 200 mg/kg, ig qd administered for 4 successive weeks by visible spectrometry method (reference value: 44.13 +/- 1.25 U/mg); type: functional
Mus musculus [5] = assay: Protective effect against adenine-induced chronic renal failure in ig dosed Kunming mouse assessed as increase in nephridial GSH levels administered as qd for 4 successive weeks with haikunshenxi capsule by colorimetric method; type: functional, organism-based
Summary of the method: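 Male Kunming mice (20 ± 5 g) given dietary adenine to induce CRF, then dosed orally at 100 or 200 mg kg–1, with or without Haikunshenxi capsule; n = 10 per group. Kidney homogenate assayed for SOD and CAT (U mg–1 protein), GSH-Px (U L–1), GSH (mg g–1 protein) and MDA (nmol mL–1).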

Mus musculus [6] = assay: Protective effect against adenine-induced chronic renal failure in Kunming mouse assessed as kidney index at 200 mg/kg, ig qd administered for 4 successive weeks measured 24 hrs post last dose (reference value: 1.94 +/- 0.03 mg/g); type: functional
Summary of the method: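 Male Kunming mice (20 ± 5 g) were housed on a 12 h light/dark cycle at 18–20 °C. Chronic renal failure was induced by long-term dietary adenine. The melanin was given orally at 100 or 200 mg kg–1, alone or with Haikunshenxi capsule as positive drug, with ten mice per group. Weight growth rate (%) and kidney index (mg g–1) were recorded.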

Mus musculus [7] = assay: Protective effect against adenine-induced chronic renal failure in Kunming mouse assessed as nephridial GSH-PX levels at 100 mg/kg, ig qd administered for 4 successive weeks with haikunshenxi capsule by colorimetric method (reference value: 688.45 +/- 12.67 U/L); type: functional
Mus musculus [8] = assay: Protective effect against adenine-induced chronic renal failure in Kunming mouse assessed as nephridial SOD levels at 200 mg/kg, ig qd administered for 4 successive weeks by hydroxylamine method (reference value: 30.45 +/- 1.12 U/mg); type: functional
Mus musculus [9] = assay: Protective effect against adenine-induced chronic renal failure in ig dosed Kunming mouse assessed as decrease in nephridial IL-6 levels administered as qd for 4 successive weeks; type: functional, organism-based
Summary of the method: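 CRF model made by chronic dietary adenine in male Kunming mice (20 ± 5 g); oral dosing at 100 or 200 mg kg–1, alone or with Haikunshenxi capsule; ten mice per group. Kidney tissue TNF-α, IL-1β and IL-6 measured as pg per mg protein, and iNOS activity as U mg–1 protein.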

Mus musculus [10] = assay: Protective effect against adenine-induced chronic renal failure in Kunming mouse assessed as nephridial IL-6 levels at 200 mg/kg, ig qd administered for 4 successive weeks (reference value: 20.85 +/- 0.11 pg/ml); type: functional
Mus musculus [11] = assay: Protective effect against adenine-induced chronic renal failure in Kunming mouse assessed as nephridial GSH-PX levels at 200 mg/kg, ig qd administered for 4 successive weeks by colorimetric method (reference value: 688.45 +/- 12.67 U/L); type: functional

`Cc1c(=O)c(=O)c2c3c[nH]c4c(C)c(=O)c(=O)c(c5c[nH]c1c52)c43` was tested, and the Activity (Mus musculus [1]) was “Active”, the Activity (Mus musculus [2]) was 743.09 U/L and the Activity (Mus musculus [3]) was “Dose-dependent effect”. The Activity (Mus musculus [4]) was 64.45 U/mg, the Activity (Mus musculus [5]) was “Dose-dependent effect” and the Activity (Mus musculus [6]) was 1.35 mg/g. For the same compound, the Activity (Mus musculus [7]) was 850.44 U/L, the Activity (Mus musculus [8]) was 38.25 U/mg and the Activity (Mus musculus [9]) was “Dose-dependent effect”. It also gave an Activity (Mus musculus [10]) of 14.16 pg/mL and an Activity (Mus musculus [11]) of 790.43 U/L.
